Data from ChEMBL document CHEMBL1155269, “Synthesis and antibacterial activity of some new heterocycles incorporating phthalazine” (2009).

Assays:
Bacillus thuringiensis = experiment: Antibacterial activity against Bacillus thuringiensis at 2 mg/ml after 24 hrs by agar diffusion assay; type: functional; details: read-out: DIZ
Procedure, shortened: (§1)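 Agar diffusion; compounds applied as 2 mg ml−1 solutions in DMSO to agar media seeded with the test bacterium (cultures maintained on nutrient agar). DMSO-only control included for each organism; ampicillin and chloramphenicol references at 2 mg ml−1. Plates incubated 24 h at 30 °C, then inhibition zone diameter (mm) measured.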

Escherichia coli = experiment: Antibacterial activity against Escherichia coli at 2 mg/ml after 24 hrs by agar diffusion assay; type: functional; details: read-out: DIZ; procedure, shortened: as §1

## N#CC(C(=O)N1NC(=O)C2C3c4ccccc4C(c4ccccc43)C2C1=O)=C1SCCS1 (centres undefined)
Bacillus thuringiensis
  zone of inhibition at 2000 µg/mL: 13 mm

## N=c1oc2ccccc2cc1C(=O)N1NC(=O)C2C3c4ccccc4C(c4ccccc43)C2C1=O (centres undefined)
Bacillus thuringiensis
  zone of inhibition at 2000 µg/mL: 20 mm
Escherichia coli
  zone of inhibition at 2000 µg/mL: 12 mm

## CC1=Nc2c(s/c(=N\N)n2-c2ccccc2)C(=O)N2C(=O)C3C4c5ccccc5C(c5ccccc54)C3C(=O)N12 (centres undefined)
Bacillus thuringiensis
  zone of inhibition at 2000 µg/mL: 19 mm
Escherichia coli
  zone of inhibition at 2000 µg/mL: 13 mm

## O=C1C2C3c4ccccc4C(c4ccccc43)C2C(=O)N2C(=O)c3sc(=S)n(-c4ccccc4)c3N=CN12 (centres undefined)
Bacillus thuringiensis
  zone of inhibition at 2000 µg/mL: 13 mm
Escherichia coli
  zone of inhibition at 2000 µg/mL: 12 mm

## N#CC(Br)C(=O)N1NC(=O)C2C3c4ccccc4C(c4ccccc43)C2C1=O (centres undefined)
Bacillus thuringiensis
  zone of inhibition at 2000 µg/mL: 16 mm
Escherichia coli
  zone of inhibition at 2000 µg/mL: 20 mm

## CC1=Nc2c(sc(=S)n2-c2ccccc2)C(=O)N2C(=O)C3C4c5ccccc5C(c5ccccc54)C3C(=O)N12 (centres undefined)
Bacillus thuringiensis
  zone of inhibition at 2000 µg/mL: 16 mm
Escherichia coli
  zone of inhibition at 2000 µg/mL: 11 mm

## N#CC(Br)(Br)C(=O)N1NC(=O)C2C3c4ccccc4C(c4ccccc43)C2C1=O (centres undefined)
Bacillus thuringiensis
  zone of inhibition at 2000 µg/mL: 27 mm
Escherichia coli
  zone of inhibition at 2000 µg/mL: 29 mm

## N#CC(C(=O)N1NC(=O)C2C3c4ccccc4C(c4ccccc43)C2C1=O)=C1SCCCS1 (centres undefined)
Bacillus thuringiensis
  zone of inhibition at 2000 µg/mL: 15 mm
Escherichia coli
  zone of inhibition at 2000 µg/mL: 16 mm

## CSC(=S)C(C#N)C(=O)N1NC(=O)C2C3c4ccccc4C(c4ccccc43)C2C1=O (centres undefined)
Bacillus thuringiensis
  zone of inhibition at 2000 µg/mL: 22 mm
Escherichia coli
  zone of inhibition at 2000 µg/mL: 22 mm

## O=C1NN(C(=O)c2cc3ccccc3oc2=O)C(=O)C2C3c4ccccc4C(c4ccccc43)C12 (centres undefined)
Bacillus thuringiensis
  zone of inhibition at 2000 µg/mL: 16 mm
Escherichia coli
  zone of inhibition at 2000 µg/mL: 15 mm

## CS/C(Nc1ccccc1)=C(/C#N)C(=O)N1NC(=O)C2C3c4ccccc4C(c4ccccc43)C2C1=O (centres undefined)
Bacillus thuringiensis
  zone of inhibition at 2000 µg/mL: 26 mm
Escherichia coli
  zone of inhibition at 2000 µg/mL: 30 mm

## Nc1c(C(=O)N2NC(=O)C3C4c5ccccc5C(c5ccccc54)C3C2=O)sc(=S)n1-c1ccccc1 (centres undefined)
Bacillus thuringiensis
  zone of inhibition at 2000 µg/mL: 16 mm
Escherichia coli
  zone of inhibition at 2000 µg/mL: 11 mm

## Cc1cc(C)c2c(N/N=C(\C#N)C(=O)N3NC(=O)C4C5c6ccccc6C(c6ccccc65)C4C3=O)n[nH]c2n1 (centres undefined)
Bacillus thuringiensis
  zone of inhibition at 2000 µg/mL: 20 mm
Escherichia coli
  zone of inhibition at 2000 µg/mL: 30 mm

## CC1(C)S[C@@H]2[C@H](NC(=O)[C@H](N)c3ccccc3)C(=O)N2[C@H]1C(=O)O [AMPICILLIN]
Bacillus thuringiensis
  zone of inhibition at 2000 µg/mL: 19 mm
Escherichia coli
  zone of inhibition at 2000 µg/mL: 18 mm

## O=C(N[C@H](CO)[C@H](O)c1ccc([N+](=O)[O-])cc1)C(Cl)Cl [CHLORAMPHENICOL]
Bacillus thuringiensis
  zone of inhibition at 2000 µg/mL: 20 mm
Escherichia coli
  zone of inhibition at 2000 µg/mL: 23 mm
